# Experimental data as given in ChEMBL document CHEMBL1154352, “Toll-like receptor 7 selective synthetic oligoribonucleotide agonists: synthesis and structure-activity relationship studies” (J Med Chem, 2009).
# Activity calls are given as the source filed them. No cut-off for these calls is given here.
# Key:
# [1] = target: T1, Toll-like receptor 7 (Homo sapiens) (UniProt Q9NYK1); experiment: Activation of human TLR7 expressed in HEK293XL assessed as fold induction of NF-kappaB activity at 50 ug/ml after 18 hrs by reporter gene assay relative to control
# T1 sequence (whole entry): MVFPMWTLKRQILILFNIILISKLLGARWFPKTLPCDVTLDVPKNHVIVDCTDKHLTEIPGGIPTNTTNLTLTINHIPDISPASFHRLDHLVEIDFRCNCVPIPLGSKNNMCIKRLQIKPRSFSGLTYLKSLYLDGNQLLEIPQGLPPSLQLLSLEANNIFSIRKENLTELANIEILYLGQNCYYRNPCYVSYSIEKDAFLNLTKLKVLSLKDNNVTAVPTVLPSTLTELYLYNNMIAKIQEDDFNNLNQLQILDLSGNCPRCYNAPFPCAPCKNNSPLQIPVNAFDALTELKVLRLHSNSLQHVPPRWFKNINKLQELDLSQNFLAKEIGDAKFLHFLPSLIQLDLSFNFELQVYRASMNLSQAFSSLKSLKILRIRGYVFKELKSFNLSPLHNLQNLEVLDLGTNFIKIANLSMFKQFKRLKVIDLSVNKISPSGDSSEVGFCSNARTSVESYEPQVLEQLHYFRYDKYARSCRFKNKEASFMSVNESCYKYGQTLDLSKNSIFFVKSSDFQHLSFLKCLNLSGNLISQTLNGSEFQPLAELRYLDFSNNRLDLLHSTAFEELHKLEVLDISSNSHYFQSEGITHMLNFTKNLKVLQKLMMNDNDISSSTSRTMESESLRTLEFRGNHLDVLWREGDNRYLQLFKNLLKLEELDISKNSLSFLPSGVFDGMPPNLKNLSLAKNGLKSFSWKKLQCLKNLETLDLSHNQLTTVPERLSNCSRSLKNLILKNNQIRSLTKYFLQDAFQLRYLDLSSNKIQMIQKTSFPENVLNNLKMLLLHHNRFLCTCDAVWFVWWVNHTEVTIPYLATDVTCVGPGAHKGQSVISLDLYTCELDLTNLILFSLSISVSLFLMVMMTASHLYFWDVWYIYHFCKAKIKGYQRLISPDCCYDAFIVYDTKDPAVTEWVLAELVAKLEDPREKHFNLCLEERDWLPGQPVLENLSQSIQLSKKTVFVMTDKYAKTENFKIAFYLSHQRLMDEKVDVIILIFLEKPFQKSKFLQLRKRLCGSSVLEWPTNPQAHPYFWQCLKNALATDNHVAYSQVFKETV
# Outline: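 HEK293 cells stably expressing human TLR7 or TLR8, transiently transfected with SEAP reporter plasmid; medium replaced, SIMRA compounds added, 18 h incubation. Supernatant SEAP measured by QuantiBlue; expressed as fold increase in NF-κB activity over PBS control. Tabulated data at 50 μg/mL, representative of three independent experiments.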
# Homo sapiens [2] = species on record: Homo sapiens; experiment: Ratio of human TLR7 activity to human TLR8 activity
# Outline: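 TLR7/TLR8 ratio computed from fold NF-κB (SEAP reporter) activation in HEK293 cells stably expressing human TLR7 versus TLR8, compounds at 50 μg/mL, 18 h exposure; representative of three independent experiments.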
# Homo sapiens [3] = species on record: Homo sapiens; experiment: Immunostimulatory activity in human pDC assessed as induction of IFNalpha at 100 ug/ml after 24 hrs; assay type: functional
# Outline: (§1)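 Human pDCs plated at 1 × 10^6 cells/mL; compounds in PBS added, 37 °C for 24 h; supernatant cytokines/chemokines by human Luminex multiplex kit.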
# PBMC [4] = experiment: Immunomodulatory activity in human PBMC assessed as induction of IL12 at 50 ug/ml after 24 hrs; assay type: functional, cell-based
# Outline: (§2)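 Human PBMCs plated at 5 × 10^6 cells/mL; compounds dissolved in PBS added at various concentrations, 37 °C for 24 h. Supernatant cytokines/chemokines quantified with human Luminex multiplex kit.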
# PBMC [5] = experiment: Immunomodulatory activity in human PBMC assessed as induction of TNFalpha at 50 ug/ml after 24 hrs; assay type: functional, cell-based; outline: as §2
# PBMC [6] = experiment: Immunomodulatory activity in human PBMC assessed as induction of IFNalpha at 50 ug/ml after 24 hrs; assay type: functional, cell-based; outline: as §2
# PBMC [7] = experiment: Immunomodulatory activity in human PBMC assessed as induction of MIP1alpha at 50 ug/ml after 24 hrs; assay type: functional, cell-based; outline: as §2
# PBMC [8] = experiment: Immunomodulatory activity in human PBMC assessed as induction of MIP1beta at 50 ug/ml after 24 hrs; assay type: functional, cell-based; outline: as §2
# PBMC [9] = experiment: Immunomodulatory activity in human PBMC assessed as induction of IP10 at 50 ug/ml after 24 hrs; assay type: functional, cell-based; outline: as §2
# PBMC [10] = experiment: Immunomodulatory activity in human PBMC assessed as induction of MCP1 at 50 ug/ml after 24 hrs; assay type: functional, cell-based; outline: as §2
# PBMC [11] = experiment: Immunomodulatory activity in human PBMC assessed as induction of IL6 at 50 ug/ml after 24 hrs; assay type: functional, cell-based; outline: as §2
# PBMC [12] = experiment: Immunomodulatory activity in human PBMC assessed as induction of IL1-beta at 50 ug/ml after 24 hrs; assay type: functional, cell-based; outline: as §2
# Homo sapiens [13] = species on record: Homo sapiens; experiment: Immunostimulatory activity in human pDC assessed as induction of IP10 at 100 ug/ml after 24 hrs; assay type: functional; outline: as §1
# Homo sapiens [14] = species on record: Homo sapiens; experiment: Immunostimulatory activity in human pDC assessed as induction of IL6 at 100 ug/ml after 24 hrs; assay type: functional; outline: as §1
# Homo sapiens [15] = species on record: Homo sapiens; experiment: Immunostimulatory activity in human mDC assessed as induction of IFNalpha at 100 ug/ml after 24 hrs; assay type: functional
# Outline: (§3)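 Human mDCs isolated from PBMCs by CD19+ B-cell depletion then BDCA1 positive selection; plated at 1 × 10^6 cells/mL, compounds in PBS, 37 °C for 24 h; supernatant cytokines by human Luminex multiplex. Representative of four independent experiments.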
# Homo sapiens [16] = species on record: Homo sapiens; experiment: Immunostimulatory activity in human mDC assessed as induction of IP10 at 100 ug/ml after 24 hrs; assay type: functional; outline: as §3
# Homo sapiens [17] = species on record: Homo sapiens; experiment: Immunostimulatory activity in human mDC assessed as induction of IL12 at 100 ug/ml after 24 hrs; assay type: functional; outline: as §3
# Homo sapiens [18] = species on record: Homo sapiens; experiment: Immunostimulatory activity in human mDC assessed as induction of IL6 at 100 ug/ml after 24 hrs; assay type: functional; outline: as §3
# Homo sapiens [19] = species on record: Homo sapiens; experiment: Immunostimulatory activity in human mDC assessed as induction of TNFalpha at 100 ug/ml after 24 hrs; assay type: functional; outline: as §3
# Mus musculus = experiment: Immunomodulatory activity in C57BL/6 mouse assessed as induction of IL12 release at 25 mg/kg, sc after 2 hrs by ELISA; assay type: functional, organism-based; parameters: dose 25 mg/kg
# Outline: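 Female C57BL/6 wild-type mice, 5–8 weeks old, n=3; compounds given subcutaneously at 10 or 25 mg/kg. Retro-orbital blood at 2 h; serum cytokines by mouse Luminex multiplex or IL-12 ELISA.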
SMILES,fold change (FC) [1],Ratio (Homo sapiens [2]),Activity (Homo sapiens [3]),Activity (PBMC [4]) [pg/mL],Activity (PBMC [5]) [pg/mL],Activity (PBMC [6]) [pg/mL],Activity (PBMC [7]) [pg/mL],Activity (PBMC [8]) [pg/mL],Activity (PBMC [9]) [pg/mL],Activity (PBMC [10]) [pg/mL],Activity (PBMC [11]) [pg/mL],Activity (PBMC [12]) [pg/mL],Activity (Homo sapiens [13]),Activity (Homo sapiens [14]),Activity (Homo sapiens [15]),Activity (Homo sapiens [16]),Activity (Homo sapiens [17]),Activity (Homo sapiens [18]),Activity (Homo sapiens [19]),Activity (Mus musculus)
Nc1ccn([C@@H]2O[C@H](COP(O)(=S)O[C@H]3[C@@H](O)[C@H](n4ccc(=O)[nH]c4=O)O[C@@H]3COP(O)(=S)O[C@H]3[C@@H](O)[C@H](n4ccc(=O)[nH]c4=O)O[C@@H]3COP(O)(=S)O[C@H]3[C@@H](O)[C@H](n4ccc(N)nc4=O)O[C@@H]3COP(O)(=S)O[C@H]3[C@@H](O)[C@H](n4ccc5c(=O)[nH]c(N)nc54)O[C@@H]3COP(O)(=S)O[C@H]3[C@@H](O)[C@H](n4ccc(=O)[nH]c4=O)O[C@@H]3COP(O)(=S)O[C@H]3[C@@H](O)[C@H](n4ccc(N)nc4=O)O[C@@H]3COP(O)(=S)O[C@H]3[C@@H](O)[C@H](n4ccc5c(=O)[nH]c(N)nc54)O[C@@H]3COP(O)(=S)O[C@H]3[C@@H](O)[C@H](n4ccc(=O)[nH]c4=O)O[C@@H]3CO)[C@@H](OP(O)(=S)OC[C@H]3O[C@@H](n4ccc(=O)[nH]c4=O)[C@H](O)[C@@H]3OP(O)(=S)OC[C@H]3O[C@@H](n4ccc5c(=O)[nH]c(N)nc54)[C@H](O)[C@@H]3OP(O)(=S)OCC(O)COP(O)(=S)O[C@H]3[C@@H](O)[C@H](n4ccc5c(=O)[nH]c(N)nc54)O[C@@H]3COP(O)(=S)O[C@H]3[C@@H](O)[C@H](n4ccc(=O)[nH]c4=O)O[C@@H]3COP(O)(=S)O[C@H]3[C@@H](O)[C@H](n4ccc(N)nc4=O)O[C@@H]3COP(O)(=S)O[C@H]3[C@@H](O)[C@H](n4ccc(=O)[nH]c4=O)O[C@@H]3COP(O)(=S)O[C@H]3[C@@H](O)[C@H](n4ccc(=O)[nH]c4=O)O[C@@H]3COP(O)(=S)O[C@H]3[C@@H](O)[C@H](n4ccc(N)nc4=O)O[C@@H]3COP(O)(=S)O[C@H]3[C@@H](O)[C@H](n4ccc5c(=O)[nH]c(N)nc54)O[C@@H]3COP(O)(=S)O[C@H]3[C@@H](O)[C@H](n4ccc(=O)[nH]c4=O)O[C@@H]3COP(O)(=S)O[C@H]3[C@@H](O)[C@H](n4ccc(N)nc4=O)O[C@@H]3COP(O)(=S)O[C@H]3[C@@H](O)[C@H](n4ccc5c(=O)[nH]c(N)nc54)O[C@@H]3COP(O)(=S)O[C@H]3[C@@H](O)[C@H](n4ccc(=O)[nH]c4=O)O[C@@H]3CO)[C@H]2O)c(=O)n1 (stereo not given in full),16.1,3.4,Active,671,688,373,15500,27600,167,47400,5580,688,Active,Active,Active,Active,Active,Active,Active,Active
Nc1ccn([C@@H]2O[C@H](CO[C@H]3[C@@H](O)[C@H](n4cnc5c(N)ncnc54)O[C@@H]3COP(=O)(S)O[C@H]3[C@@H](O)[C@H](n4ccc5c(=O)[nH]c(N)nc54)O[C@@H]3COP(=O)(S)O[C@H]3[C@@H](O)[C@H](n4ccc(=O)[nH]c4=O)O[C@@H]3COP(=O)(S)O[C@H]3[C@@H](O)[C@H](n4cnc5c(N)ncnc54)O[C@@H]3COP(=O)(S)O[C@H]3[C@@H](O)[C@H](n4ccc5c(=O)[nH]c(N)nc54)O[C@@H]3COP(=O)(S)O[C@H]3[C@@H](O)[C@H](n4ccc(=O)[nH]c4=O)O[C@@H]3CO)[C@@H](OP(=O)(S)OC[C@H]3O[C@@H](n4ccc5c(=O)[nH]c(N)nc54)[C@H](O)[C@@H]3OP(=O)(S)OC[C@H]3O[C@@H](n4cnc5c(N)ncnc54)[C@H](O)[C@@H]3OP(=O)(S)OC[C@H]3O[C@@H](n4ccc(=O)[nH]c4=O)[C@H](O)[C@@H]3OP(=O)(S)OC[C@H]3O[C@@H](n4ccc(=O)[nH]c4=O)[C@H](O)[C@@H]3OP(=O)(S)OCC(O)COP(=O)(S)O[C@H]3[C@@H](O)[C@H](n4ccc(=O)[nH]c4=O)O[C@@H]3COP(=O)(S)O[C@H]3[C@@H](O)[C@H](n4ccc(=O)[nH]c4=O)O[C@@H]3COP(=O)(S)O[C@H]3[C@@H](O)[C@H](n4cnc5c(N)ncnc54)O[C@@H]3COP(=O)(S)O[C@H]3[C@@H](O)[C@H](n4ccc5c(=O)[nH]c(N)nc54)O[C@@H]3COP(=O)(S)O[C@H]3[C@@H](O)[C@H](n4ccc(N)nc4=O)O[C@@H]3CO[C@H]3[C@@H](O)[C@H](n4cnc5c(N)ncnc54)O[C@@H]3COP(=O)(S)O[C@H]3[C@@H](O)[C@H](n4ccc5c(=O)[nH]c(N)nc54)O[C@@H]3COP(=O)(S)O[C@H]3[C@@H](O)[C@H](n4ccc(=O)[nH]c4=O)O[C@@H]3COP(=O)(S)O[C@H]3[C@@H](O)[C@H](n4cnc5c(N)ncnc54)O[C@@H]3COP(=O)(S)O[C@H]3[C@@H](O)[C@H](n4ccc5c(=O)[nH]c(N)nc54)O[C@@H]3COP(=O)(S)O[C@H]3[C@@H](O)[C@H](n4ccc(=O)[nH]c4=O)O[C@@H]3CO)[C@H]2O)c(=O)n1 (stereo not given in full),17.5,10.9,Active,434,68,131,5790,9960,155,56000,2760,306,Active,Active,Active,Active,Active,Active,Active,Active
